Experimental data as given in PubChem BioAssay AID1899 (The Scripps Research Institute Molecular Screening Center, 2009).
In all, about 300,000 compounds went through this assay and about 1,000 (0.33%) were called active. The list comes from a sample in which actives are over-represented; it also holds similar structures and randomly drawn compounds. Unmarked numbers belong to inactive results.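 Rule for the calls: active = inhibition above the mean of all tested compounds plus 3 SD, set per screening campaign (cut at about 45% in these data); inactive = the rest.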

What follows are molecules tested on HCV core protein (residues 1-106) dimerization (assay: inhibitors of HCV core protein dimerization, primary screen, biochemical, TR-FRET, high-throughput (AID 1899)). Conditions: TR-FRET GST/Flag-core106 dimerization, 1536-well; at 5 µM; stronger effect = higher value.
In short: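 System – GST-tagged and Flag-tagged HCV core protein residues 1-106 · Repeats – one well for each compound · Technique – TR-FRET 671 and 617 nm emission · Doses – one concentration, 5 µM, in 0.5% DMSO · Times – 4 h, 22.5 °C incubation · Also added – Eu donor and XL665 acceptor anti-tag antibodies · Measure – percent inhibition of core106 dimerization signal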
Molecule `O=C(c1cc(C(=O)N2CCN(c3ccc(F)cc3)CC2)cc([N+](=O)[O-])c1)N1CCN(c2ccc(F)cc2)CC1` has an inhibition of 19%. Molecule `COc1ccc(NC(=O)CCNC(=O)Cn2ccc3ccccc3c2=O)c(OC)c1` has an inhibition of -5.48%. Molecule `CCOC(=O)c1c(C)n(C)c2ccc(OC)c(NC(=O)CN3CCC4(CC3)OCCO4)c12` has an inhibition of -1.2%. `CN(C(=O)COc1nnc(-c2cccs2)c(-c2cccs2)n1)c1ccccc1` was tested, and the inhibition was 49% (active). `CC(C)c1ccc(C2C(C(=O)c3ccco3)=C(O)C(=O)N2CC2CCCO2)cc1` (stereo unspecified) was tested, and the inhibition was -4.24%. `CN1C(=O)/C(=C/c2ccco2)SC1=Nc1cccc(C(=O)O)c1` showed an inhibition of 1.21%. For `CCOC(=O)CSc1nc2ccc(C)cc2n2cnnc12`, the inhibition was -1.27%. Molecule `CN1CCN(C(=O)N2c3ccccc3CCc3ccccc32)CC1` has an inhibition of -2.2%. `Cc1ccc(/C=N/NC(=O)COc2ccccc2-c2ccccc2)cc1` was tested, and the inhibition was -1.07%. `COc1ccc(OC)c(NC(=O)Cc2cccs2)c1` showed an inhibition of 14.6%. With `CN(C)c1ccc(C(=S)N2CCN(C(=S)Nc3ccc(Cl)cc3)CC2)cc1` the inhibition was 13%. `CCOC(=O)N1CCN(C(=O)CSc2nc(C)nc3c2c(=O)n(C)c(=O)n3C)CC1` gave an inhibition of -1.3%. `COc1ccc(/C=C/C2=CC(C)(C)NC(=S)N2)c(OC)c1` showed an inhibition of 3.61%. `COc1ccc(NC(=O)c2cc(-c3ccc(C)o3)nc3ccccc23)cc1` gave an inhibition of 17.9%. Work on `CC(=O)N1CCN(C(=O)c2cc(-c3ccc(C)o3)nc3ccccc23)CC1` yielded an inhibition of 1.32%. For `Cc1ccc(NC(=O)c2c(NC(=O)CCC(=O)O)sc3c2CCCCC3)cc1`, the inhibition was 47.6% (active). In the case of `O=c1[nH]c(SCc2ccccc2)nnc1-c1ccccc1`, the inhibition is reported as 4.19%. With `Cc1nc2c(c(C)nn2-c2ccccc2)c(C)c1C` the inhibition was -4.33%. In the case of `Cc1ccc(N2NC(=O)/C(=C/C=C/c3ccco3)C2=O)cc1C`, the inhibition is reported as 13.5%. With `Cc1ccc(S(=O)(=O)N2CCC(C(=O)NCC3CCCO3)CC2)cc1` (stereo unspecified) the inhibition was 4.25%. With `CC1(OC(=O)C2CCCC2)C(=O)C=C2C=C(c3ccc(C#N)cc3)OC=C2C1=O` (stereo unspecified) the inhibition was 53.6% (active). `CCCc1nc2c(c(=O)c3ccccc3n2C)c(=O)n1C1CCCCCC1` was tested, and the inhibition was 10.2%. Work on `COc1ccc(NC(=O)c2ccccc2CC[N+](=O)[O-])cc1` yielded an inhibition of 1.6%. With `COc1ccc(N2CCN(C(=O)CSc3nc4cc(OC)c(OC)cc4cc3C#N)CC2)cc1` the inhibition was 53.1% (active). Molecule `Cc1ccc(C(=O)N/C(=C\c2cn(S(=O)(=O)N(C)C)c3ccccc23)C(=O)N2CCCC2)cc1` has an inhibition of 15.1%. Work on `CC(C)c1ccc(N2CC(C(=O)Nc3nccs3)CC2=O)cc1` (stereo unspecified) yielded an inhibition of 3.92%. Molecule `Cc1c(C(=O)N/N=C/c2ccccc2)[nH]c2c([N+](=O)[O-])cccc12` has an inhibition of 2.99%. In the case of `Nc1c(-c2ccc(F)cc2)cnc2ncnn12`, the inhibition is reported as 0.37%. Work on `CSc1nc(-c2ccco2)nn1C(=O)CCc1ccccc1` yielded an inhibition of -2.5%. `COc1cc(OC)c(C(=S)N2CCCC2)cc1OC` was tested, and the inhibition was 4.43%. `Cc1ccc(NC(=O)c2csc3c2CCCC3)cc1` was tested, and the inhibition was 5.39%. `Nc1nc(O)c(CC(=O)O)s1` was tested, and the inhibition was -10.1%. `O=C(c1ccccc1)N1CCN(C(=O)c2cc3nc(-c4ccccc4)cc(C(F)(F)F)n3n2)CC1` showed an inhibition of -5.71%. In the case of `O=c1cc(CN2CCN(S(=O)(=O)/C=C/c3ccccc3)CC2)c2ccc(O)cc2o1`, the inhibition is reported as 52.2% (active). `CCC(C)Cn1c(O)cc2nn(-c3nc4ccccc4s3)c(=O)c-2c1C` (stereo unspecified) was tested, and the inhibition was 55.2% (active). For `Cc1cc2nc3c(=O)n(Cc4ccccc4)c(=O)[nH]c3nc2cc1N`, the inhibition was 7.8%. `Cc1ccc(CSCC2Nc3ccc(C(=O)N4CCN(c5ccc(F)cc5)CC4)cc3NC2=O)cc1` (stereo unspecified) was tested, and the inhibition was 67% (active). `CC(C)NC(=O)NC(=O)COC(=O)c1ccc(NC(=O)CC#N)cc1` showed an inhibition of -2.82%. `COc1ccc(OCC(=O)NN2Cc3ccccc3C2=N)cc1` was tested, and the inhibition was -6.41%. Molecule `O=C1CN(C(=O)COc2c(Cl)cccc2Cl)c2ccccc2N1` has an inhibition of 1.42%. `Cc1ccc(C(=O)O)cc1-c1ccc(/C=C2\SC(=O)N(CC(=O)Nc3ccc4c(c3)OCO4)C2=O)o1` was tested, and the inhibition was 4.8%. `Nc1nonc1-n1nnc(C(=O)N/N=C/C2CCCCC2)c1-c1ccccc1` showed an inhibition of -6.4%. `COc1ccc(/C=N/NC(=O)c2ccc(Cl)cc2)cc1COC(C)=O` was tested, and the inhibition was -6.24%. Molecule `O=C(NNC(=S)NC(=O)c1cn(-c2ccccc2)nc1-c1ccccc1)c1ccncc1` has an inhibition of -3.87%. For `Fc1ccc2c(c1)C(c1cccnc1)=NNC(c1cccs1)=N2`, the inhibition was -0.24%. In the case of `COc1ccc(OCC(=O)Nc2nnc(-c3ccco3)s2)cc1`, the inhibition is reported as 54.1% (active). `CC(C)(C)CC(=O)Nc1nnc(SCC(=O)NCc2cccs2)s1` was tested, and the inhibition was 10.5%. `CN(NC(=O)C1CC(=O)N(c2ccccc2)C1)C1=NS(=O)(=O)c2ccccc21` (stereo unspecified) showed an inhibition of 1.86%. For `COc1ccc(S(=O)(=O)N/N=C\c2ccc(OC)c(COc3ccc(C)cc3[N+](=O)[O-])c2)cc1`, the inhibition was 56% (active). For `Cc1c(-c2cccc(Cl)c2)nc2ccccc2c1C(=O)OCC(=O)N(C)C1CCS(=O)(=O)C1` (stereo unspecified), the inhibition was 1.86%. In the case of `CC(=O)c1ccc(S(=O)(=O)N2CCN(c3nc4c(C)c(C)ccc4cc3C#N)CC2)cc1`, the inhibition is reported as 60.9% (active). `Cc1nnc(SC(C(=O)Nc2cc(Cl)cc(Cl)c2)c2ccccc2)[nH]c1=O` (stereo unspecified) showed an inhibition of 4.94%. Molecule `N#C/C(=C\c1ccc(-c2cccc([N+](=O)[O-])c2)o1)C(=O)NCCN1CCOCC1` has an inhibition of -14.4%. Molecule `CC(C(=O)N=Nc1c(O)n(C)c2ccc(Br)cc12)n1cnc2ccccc2c1=O` (stereo unspecified) has an inhibition of 11.6%. For `COc1cccc2c(C)c(C(=O)O)[nH]c12`, the inhibition was 52.9% (active). For `Cc1ccc(S(=O)Cc2ccc(C(=O)N3CCN(C4CCCCC4)CC3)o2)cc1` (stereo unspecified), the inhibition was 2.42%. For `COc1ccc(OC)c(NC(=O)N[C@H](Cc2ccccc2)C(=O)NN)c1`, the inhibition was -4.04%. For `COC(=O)c1cc(-c2cccs2)nc2ccccc12`, the inhibition was 3.48%. `COc1ccc(OC)c(CNC(=O)c2cc(=O)[nH]c3ccc(S(=O)(=O)N4CCCC4)cc23)c1` gave an inhibition of 0.99%. `O=C(Nc1ccc(S(=O)(=O)Nc2nccs2)cc1)c1cc(-c2ccncc2)nc2ccccc12` was tested, and the inhibition was 76% (active). Work on `N#CC1=C(N)Oc2c(ccc3cccnc23)C1c1ccncc1` (stereo unspecified) yielded an inhibition of 3.58%. `CCn1cc(/C=C(\NC(=O)c2cc(OC)c(OC)c(OC)c2)C(=O)N2CCN(C)CC2)c2ccccc21` showed an inhibition of -12.2%. `O=C(NCc1cccs1)c1cc(-c2ccccn2)nc2ccc(Br)cc12` was tested, and the inhibition was 49.3% (active). In the case of `Nc1ccc2nc3c(=O)[nH]c(=S)[nH]c3nc2c1`, the inhibition is reported as 47.1% (active). With `C=CCC(Nc1ccccc1)c1cccc(OC)c1OC` (stereo unspecified) the inhibition was 2.92%. `CCOc1ccccc1NC(=O)Cc1cccs1` was tested, and the inhibition was 55.5% (active). Molecule `Cn1cncc1COC(=O)c1ccc(Cl)cc1` has an inhibition of 1.11%. `CCOC(=O)c1cc(C#N)c(N2CCCCC2)nc1-c1ccccc1` showed an inhibition of 13.8%. Molecule `CNC(=O)C1CCN(S(=O)(=O)c2c(C)noc2/C=C/c2cccc(C)c2)CC1` has an inhibition of -2.65%. `CCOc1ccc(NC(=S)NC(=O)/C=C/c2ccc(OC)cc2)c([N+](=O)[O-])c1` was tested, and the inhibition was 47.8% (active). With `CC(=O)c1ccc(S(=O)(=O)NC2CC(=O)N(c3ccc4c(c3)OCCO4)C2)cc1` (stereo unspecified) the inhibition was 0.9%. Work on `O=C(CCc1ccccc1)Nc1ccc(NC(=O)C2CC2)nc1` yielded an inhibition of 3.25%. `O=C(CCCN1C(=O)/C(=C/c2ccccc2)SC1=S)Nc1ccc(O)cc1` was tested, and the inhibition was 0.73%. `CCC(c1nnnn1Cc1ccco1)N(CCc1ccccc1)Cc1cc2ccc(OC)cc2[nH]c1=O` (stereo unspecified) showed an inhibition of 14.3%. `CC(=O)c1ccc(S(=O)(=O)N2CCN(C(=O)/C=C/c3ccc4ccccc4n3)CC2)cc1` showed an inhibition of 34.5%. `C=CCN1C=C2C(=O)C(C)(OC(=O)CCc3ccccc3)C(=O)C=C2C=C1c1ccc(C#N)cc1` (stereo unspecified) was tested, and the inhibition was 49% (active). For `O=C(O)Cc1sc(-c2ccccc2)nc1-c1cccs1`, the inhibition was 5.73%. In the case of `CN(c1ccccc1)c1ccc(/C=c2\s/c(=C(/C#N)C(=O)C(C)(C)C)n(Cc3ccco3)c2=O)cc1`, the inhibition is reported as 63.2% (active). `CNc1nnc(-c2ccco2)s1` was tested, and the inhibition was -7.57%. In the case of `CCCc1nc2c(c(=O)c3ccccc3n2C)c(=O)n1-c1cc(C)cc(C)c1`, the inhibition is reported as 16.2%. In the case of `O=C(N=C1SC2CS(=O)(=O)CC2N1c1cc(Cl)ccc1Cl)C1CC1` (stereo unspecified), the inhibition is reported as -2.57%. In the case of `Cn1cccc1C(=O)NC(=O)COC(=O)Cc1coc2ccc3ccccc3c12`, the inhibition is reported as 60.3% (active). For `O=C(C1CCCN(S(=O)(=O)c2ccccc2)C1)N1CCN(c2ccc(F)cc2)CC1` (stereo unspecified), the inhibition was -13.8%. For `CC(C(=O)O)n1cnc2sc3c(c2c1=O)CCCC3` (stereo unspecified), the inhibition was 0.01%. `CCOc1ccccc1NC(=O)Cn1nnc(C(=O)NCc2cccs2)c1N` was tested, and the inhibition was -5.57%. Molecule `COc1cc(NC(=O)C2=CC(c3ccc(C)cc3)=NS(=O)(=O)N2C)cc(OC)c1OC` has an inhibition of 1.17%. Work on `COc1ccc(C(=O)COC(=O)Cn2cnc3c2c(=O)n(C)c(=O)n3C)c(OC)c1` yielded an inhibition of -0.66%. `Cc1cc(C)c2nc(N3CCCC3)c(C#N)cc2c1` was tested, and the inhibition was 51.7% (active). With `C/C(=N\NC(=O)CC(C)C)c1c(C(F)(F)F)[nH]n(-c2nc3ccccc3s2)c1=O` the inhibition was -0.73%. `O=C1COc2ccc(NC(=O)N3CCN(c4ccc(F)cc4)CC3)cc2N1` gave an inhibition of -3.43%. In the case of `C=CCOC(=O)C1=C(C)NC(SCC(=O)OCC)=C(C#N)C1c1ccc(C)cc1` (stereo unspecified), the inhibition is reported as 59.5% (active).
